DAGLB inhibitor: blocks human DAGLB lipase activity; Q8NCG7; HEK293T DAGLB membrane lysate, EnzChek fluorogenic substrate; inhibition, % at 5.17 µM; actives 0.059% (n = 340,000); AID 504411; in the data active means inhibition above about 34%
SENP1 FRET inh: SENP1 (human) catalytic domain inhibition; Q9P0U3; recombinant SENP1 catalytic domain, CyPet-SUMO1-YPet FRET cleavage; inhibition, % at 10 µM; actives 0.21% (n = 360,000); AID 624204;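 active means inhibition at least 30% at 10 µM, raw YFP signal under a set limit, fluorescence ratio 0.5 to 1.5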
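Assay system: hSENP1 catalytic domain, recombinant. Amount: SENP1 enzyme, 20 pM final. Schedule: 50 min reaction, RT, dark. Technique: FRET, CFP and YFP emission. Control set: no-enzyme wells low, DMSO-plus-enzyme wells high control.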
MT1-MMP act inh: inhibitors of human MT1-MMP activation; P50281; HT1080 RFP-PRO-GFP cells, GFP/RFP ratio fluorescence, overnight; percent of plate control window, DMSO zero; GFP/RFP ratio change, % at 20 µM; actives 0.061% (n = 360,000); AID 651647;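 active means GFP/RFP ratio change of at least 30% with cell ATP level not reduced by more than half and red fluorescence within 50% of control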
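Assay system – RFP-PRO-GFP reporter HT1080 cells · Compound dosing – single dose of 20 µM compound, 1% DMSO final · Incubation – overnight compound exposure at 37 °C · Measure – GFP/RFP fluorescence ratio · Benchmarks – DMSO wells and RFP-L50D-GFP cells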
Myeloid diff 2: myeloid differentiation induction | AID 624256 | ER-HoxA9 myeloid progenitors, lysozyme-GFP differentiation, flow cytometry | calls only at 10 µM | actives 1% (n = 360,000);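 active means normalized GFP-positive differentiation at or above the plate's own cutoff, the solvent-only control mean plus 3 SD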;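 further: cells exposed to compound for four days before flow analysis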
MIN6 prolif: induces beta-cell replication in MIN6 cells. MIN6 cells proliferation, ATPlite luminescence, 48 h; cells starved in 0.2% serum; 100% = growth in 10% serum. proliferation, % at 10 µM. actives 0.29% (n = 330,000);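 active means compounds whose signal lies at least 3.5 SD above the mean of all wells on their plate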
NRP1-CendR mod: modulators of CendR peptide binding to human neuropilin-1. FAM-RPARPAR peptide binding to NRP-1, fluorescence polarization. actives 0.85% (n = 360,000). inhibition, % at 25 µM. O14786. AID 602438;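 active means inhibition or corrected inhibition above about 18%, plus a signal ratio from 0.5 to 1.5, limit read from the data, passing the limit was not always enough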
Large screens that a line does not name were inactive. An excerpt weighted towards active compounds, which were near 2.4% of everything screened.

CC1CCCC(C)N1C(=O)c1cc(-c2ccco2)on1 (stereo unspecified)	Myeloid diff 2 active
CC(=O)Nc1ccc(NC(=O)c2ccc(C)c(S(=O)(=O)Nc3cccc(C)c3)c2)cc1	none
O=C(NC1CCCC1)C1CCN(S(=O)(=O)c2ccccc2)CC1	none
COc1ccc2c(c1)C(=O)N1[C@H]3c4cc(Cl)ccc4OC[C@@H]3[C@H](c3ccccc3)[C@]1(C)C(=O)N2	Myeloid diff 2 active
CN(CCc1ccccn1)Cc1ccc(Cl)c(Cl)c1	none
CC(=O)c1cc2cccc(OC3(C)CCN(Cc4ccc5ccccc5c4)C3)c2o1 (stereo unspecified)	none (no result: DAGLB inhibitor, MIN6 prolif)
O=C(NCCC1CCCCN1S(=O)(=O)c1ccc(F)cc1)C(=O)Nc1ccccc1F (stereo unspecified)	none
COc1ccccc1N1CCN(CC(=O)Nc2ccc(-n3cnnn3)cc2)CC1	none
CC(C)(C)c1ccc(S(=O)(=O)N2CC(=O)Nc3ccccc32)cc1	none
O=C(Nc1ccccc1Cl)NC1(C(=O)NCc2cccnc2)CCCCC1	NRP1-CendR mod 25
O=C(c1ccco1)N1CCN(CCCCN2C(=O)c3ccccc3C2=O)CC1	none
Cc1cc(C)c(S(=O)(=O)N2CCN(C(=O)N3CCOCC3)CC2)c(C)c1	none
CC(OC(=O)c1ccco1)C(=O)Nc1nc(-c2ccccc2)cs1 (stereo unspecified)	NRP1-CendR mod 30
Cc1ccc(S(=O)(=O)CCC(=O)Nc2nc(-c3cccnc3)cs2)cc1	Myeloid diff 2 inconclusive
CC1(C)Cc2c(sc(NC(=O)c3ccc(C(=O)c4ccccc4)cc3)c2C(N)=O)C(C)(C)N1	Myeloid diff 2 active
Cc1cn([C@H]2C[C@H](N=[N+]=[N-])[C@@H](CO)O2)c(=O)[nH]c1=O	Myeloid diff 2 active
O=c1c(CO)cc(CO)cc(CO)c1O	none
O=C(O)c1cccc(NC(=O)c2ccccc2NC(=O)c2cccc([N+](=O)[O-])c2)c1	Myeloid diff 2 active (no result: MT1-MMP act inh)
Cc1cc(NC(=O)Cn2cc([N+](=O)[O-])cn2)no1	none
Brc1ccc(C=Nc2ccc(Nc3ccccc3)cc2)s1	MT1-MMP act inh 49, Myeloid diff 2 active (no result: MIN6 prolif)
CN(CC(=O)Nc1ccccc1Cl)C(=O)C1CSC2(C)CCC(=O)N12 (stereo unspecified)	NRP1-CendR mod 21
O=C1COc2ccc(C(=O)COC(=O)CCc3ccc(S(=O)(=O)N4CCOCC4)cc3)cc2N1	NRP1-CendR mod 35.0
CCc1ccc(CN(Cc2cccnc2)C(=O)/C=C/c2ccc(OC)cc2)cc1	Myeloid diff 2 active
CN(C)N1C(=O)/C(=C/c2ccco2)SC1=Nc1ccccc1	none
CC1CCCN(C(=O)c2ccc(Cl)c(S(=O)(=O)N3CCCCCC3)c2)C1 (stereo unspecified)	none
CCOc1ccc2nc3cc(NCc4ccc(OC)cc4)ccc3c(N)c2c1	Myeloid diff 2 active
c1ccc(CN2CCOCCOCCOCCOCC2)cc1	none
O=C(O/C(=C/c1ccccc1)C(F)(F)F)c1ccccc1	none (no result: MIN6 prolif)
CCCCn1c(N)c(N(CC(C)C)C(=O)CSc2n[nH]c(-c3ccc(C)cc3)n2)c(=O)[nH]c1=O	none
Cc1ccc(OCc2cccc(S(=O)(=O)N(C)C)c2)c([N+](=O)[O-])n1	none
COc1cnn(-c2cccc(Cl)c2)c(=O)c1Cl	none
Cc1ccc(NC(=O)C2CCN(C(=O)[C@@H]3Cc4ccccc4CN3)CC2)c(C)c1	none
COc1ccc(N=Cc2c(O)[nH]c3ccccc23)cc1	Myeloid diff 2 inconclusive
CC1(C(=O)NS(=O)(=O)c2cccc(C#N)c2)CCN1C(=O)Cc1ccc(Cl)cc1Cl (stereo unspecified)	none (no result: DAGLB inhibitor, MIN6 prolif)
CC(C)C[C@@H](CSc1ccc(Br)cc1)N1CCN(CC(C)C)CCC1=O	NRP1-CendR mod 21
N#CCNC(=O)C1CC(=O)N(CCc2ccc(F)cc2)C1 (stereo unspecified)	none

Screening results: PubChem BioAssay, several laboratories
